From ChEMBL document CHEMBL1240328, “Selective compounds define Hsp90 as a major inhibitor of apoptosis in small-cell lung cancer” (Nat Chem Biol, 2007)
Activity calls are given as the source filed them.

Assays:
[1] = target: Heat shock protein HSP 90-beta (Homo sapiens) (UniProt P08238); test: Binding affinity to HSP90 in human NCI-H526 cells after 24 hrs by fluorescence polarization assay; format: cell-based
[2] = target: Heat shock protein HSP 90-beta (Homo sapiens) (UniProt P08238); test: Binding affinity to HSP90 in human NCI-N417 cells after 24 hrs by fluorescence polarization assay; format: cell-based; conditions: NCI-H417
[3] = target: Heat shock protein HSP 90-beta (Homo sapiens) (UniProt P08238); test: Binding affinity to HSP90 in human NCI-H146 cells after 24 hrs by fluorescence polarization assay; format: cell-based
[4] = target: Heat shock protein HSP 90-beta (Homo sapiens) (UniProt P08238); test: Binding affinity to HSP90 in human NCI-H187 cells after 24 hrs by fluorescence polarization assay
[5] = target: Heat shock protein HSP 90-beta (Homo sapiens) (UniProt P08238); test: Binding affinity to HSP90 in human NCI-H209 cells after 24 hrs by fluorescence polarization assay; format: cell-based
[6] = target: Heat shock protein HSP 90-beta (Homo sapiens) (UniProt P08238); test: Binding affinity to HSP90 in human NCI-H510 cells after 24 hrs by fluorescence polarization assay; format: cell-based
[7] = target: Heat shock protein HSP 90-beta (Homo sapiens) (UniProt P08238); test: Binding affinity to HSP90 in human NCI-H69 cells after 24 hrs by fluorescence polarization assay
[8] = target: Heat shock protein HSP 90-beta (Homo sapiens) (UniProt P08238); test: Inhibition of HSP90-mediated proliferation of human NCI-H526 cells at 0.3 to 0.5 uM after 72 to 96 hrs by sulforhodamine B assay; format: cell-based
[9] = target: Heat shock protein HSP 90-beta (Homo sapiens) (UniProt P08238); test: Inhibition of HSP90-mediated proliferation of human NCI-N417 cells at 0.3 to 0.5 uM after 72 to 96 hrs by sulforhodamine B assay; format: cell-based; conditions: NCI-H417
[10] = target: Heat shock protein HSP 90-beta (Homo sapiens) (UniProt P08238); test: Binding affinity to HSP90 in human SKBR3 cells after 24 hrs by fluorescence polarization assay; conditions: SK-BR-3
[11] = target: Heat shock protein HSP 90-beta (Homo sapiens) (UniProt P08238); test: Inhibition of HSP90 in chemo-resistant human H69AR cells at 100 uM after 24 hrs by fluorescence polarization assay; format: cell-based
Procedure, shortened: (§1)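 Competitive fluorescence polarization in lysates of H69AR, SKI-AC3 and WBA cells, prepared in HFB buffer pH 7.3 and normalized to Hsp90. Tracer was 3 nM Cy3B-geldanamycin, with incubation for 24 h at 4 °C. EC50 was defined as 50% tracer displacement.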

[12] = target: Heat shock protein HSP 90-beta (Homo sapiens) (UniProt P08238); test: Inhibition of HSP90 in chemo-resistant human SKI-AC3 cells at 100 uM after 24 hrs by fluorescence polarization assay; format: cell-based; procedure, shortened: as §1
[13] = target: Heat shock protein HSP 90-beta (Homo sapiens) (UniProt P08238); test: Inhibition of HSP90 in chemo-resistant human WBA cells at 100 uM after 24 hrs by fluorescence polarization assay; format: cell-based; procedure, shortened: as §1
[14] = target: Heat shock protein HSP 90-beta (Homo sapiens) (UniProt P08238); test: Inhibition of HSP90-mediated antiapoptotic activity in human H69AR cells assessed as induction of cell growth arrest at 10 after 96 hrs by propidium iodide staining-based flow cytometry
[15] = target: Heat shock protein HSP 90-beta (Homo sapiens) (UniProt P08238); test: Inhibition of HSP90-mediated antiapoptotic activity in human SKI-AC3 cells assessed as induction of cell growth arrest at 10 after 96 hrs by propidium iodide staining-based flow cytometry
[16] = target: Heat shock protein HSP 90-beta (Homo sapiens) (UniProt P08238); test: Inhibition of HSP90-mediated antiapoptotic activity in human WBA cells assessed as induction of cell growth arrest at 10 after 96 hrs by propidium iodide staining-based flow cytometry
NCI-H417 [17] = test: Anticancer activity against human NCI-N417 cells xenografted in ip dosed athymic mouse assessed as tumor caspase-3 cleavage administered daily for 5 consecutive days measured after 12 hrs post last dose by immunohistochemistry; format: functional, organism-based
Procedure, shortened: (§2)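 Nude athymic (nu/nu) mice carrying NCI-N417 xenografts (cells injected with Matrigel), treated once tumors were 7–9 mm in diameter. Dosing was five consecutive daily i.p. doses of 100 mg kg–1, and mice were killed 12 h after the last dose (n = 2). Tumors were analyzed by immunohistochemistry for cleaved caspase-3, Ki-67 and p-Akt, with vehicle-treated tumors as comparison.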

NCI-H417 [18] = test: Anticancer activity against human NCI-N417 cells xenografted in ip dosed athymic mouse assessed as decrease in tumor Akt activity administered daily for 5 consecutive days measured after 12 hrs post last dose by immunohistochemistry; format: functional, organism-based; procedure, shortened: as §2
NCI-H417 [19] = test: Anticancer activity against human NCI-N417 cells xenografted in athymic mouse assessed as decrease in tumor Akt activity at 75 mg/kg, ip administered daily for 5 consecutive days measured after 6 hrs post last dose by immunohistochemistry; format: functional, organism-based; parameters: dose 75 mg/kg
NCI-H417 [20] = test: Anticancer activity against human NCI-N417 cells xenografted in athymic mouse assessed as tumor growth inhibition at nontoxic dose administered ip daily for 5 consecutive days measured on day 20 post tumor implantation; format: functional, organism-based
Procedure, shortened: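 Nude athymic mice (n = 4) bearing NCI-N417 tumors of V = 50–90 mm3 were dosed i.p. and tumor growth was monitored. Results are given as mean ± s.d.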

[21] = Drug level in tumor of human NCI-N417 cell-xenograft athymic mouse model at 75 mg/kg, ip administered as single dose after 3 hrs by HPLC/MS/MS analysis; format: ADME, organism-based, Neoplasm; parameters: dose 75 mg/kg, route intraperitoneal; conditions: in vivo
Procedure, shortened: (§3)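 Nude mice bearing NCI-N417 xenografts received a single i.p. dose of 75 mg kg–1. Animals (n = 3) were killed at set times from 3 to 36 h. Tumors and brains were harvested and halved, and tumor drug content was quantified by HPLC/MS/MS.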

[22] = Drug level in tumor of human NCI-N417 cell-xenograft athymic mouse model at 75 mg/kg, ip administered as single dose after 6 hrs by HPLC/MS/MS analysis; format: ADME, organism-based, Neoplasm; parameters: dose 75 mg/kg, route intraperitoneal; conditions: in vivo; procedure, shortened: as §3
[23] = Drug level in tumor of human NCI-N417 cell-xenograft athymic mouse model at 75 mg/kg, ip administered as single dose after 8 hrs by HPLC/MS/MS analysis; format: ADME, organism-based, Neoplasm; parameters: dose 75 mg/kg, route intraperitoneal; conditions: in vivo; procedure, shortened: as §3
[24] = Drug level in tumor of human NCI-N417 cell-xenograft athymic mouse model at 75 mg/kg, ip administered as single dose after 12 hrs by HPLC/MS/MS analysis; format: ADME, organism-based, Neoplasm; parameters: dose 75 mg/kg, route intraperitoneal; conditions: in vivo; procedure, shortened: as §3
[25] = Drug level in tumor of human NCI-N417 cell-xenograft athymic mouse model at 75 mg/kg, ip administered as single dose after 24 hrs by HPLC/MS/MS analysis; format: ADME, organism-based, Neoplasm; parameters: dose 75 mg/kg, route intraperitoneal; conditions: in vivo; procedure, shortened: as §3
[26] = Drug level in tumor of human NCI-N417 cell-xenograft athymic mouse model at 75 mg/kg, ip administered as single dose after 36 hrs by HPLC/MS/MS analysis; format: ADME, organism-based, Neoplasm; parameters: dose 75 mg/kg, route intraperitoneal; conditions: in vivo; procedure, shortened: as §3
[27] = target: Heat shock protein HSP 90-beta (Homo sapiens) (UniProt P08238); test: Inhibition of HSP90-mediated proliferation of human SKBR3cells after 72 hrs by sulforhodamine B assay
[28] = target: Heat shock protein HSP 90-beta (Homo sapiens) (UniProt P08238); test: Inhibition of HSP90-mediated proliferation of human NCI-H69 cells at 0.3 to 0.5 uM after 72 to 96 hrs by intracellular ATP level assay
[29] = target: Heat shock protein HSP 90-beta (Homo sapiens) (UniProt P08238); test: Inhibition of HSP90-mediated proliferation of human NCI-H146 cells at 0.3 to 0.5 uM after 72 to 96 hrs by intracellular ATP level assay
[30] = target: Heat shock protein HSP 90-beta (Homo sapiens) (UniProt P08238); test: Inhibition of HSP90-mediated proliferation of human NCI-H187 cells at 0.3 to 0.5 uM after 72 to 96 hrs by intracellular ATP level assay
[31] = target: Heat shock protein HSP 90-beta (Homo sapiens) (UniProt P08238); test: Inhibition of HSP90-mediated proliferation of human NCI-H209 cells at 0.3 to 0.5 uM after 72 to 96 hrs by intracellular ATP level assay
[32] = target: Heat shock protein HSP 90-beta (Homo sapiens) (UniProt P08238); test: Inhibition of HSP90-mediated proliferation of human NCI-H510 cells at 0.3 to 0.5 uM after 72 to 96 hrs by intracellular ATP level assay
NCI-H417 [33] = test: Anticancer activity against human NCI-N417 cells xenografted in athymic mouse assessed as decrease in tumor Akt activity at 75 mg/kg, ip administered as single dose measured after 36 hrs post dose by Western blot

Chain of Heat shock protein HSP 90-beta (Homo sapiens) (P08238 whole entry): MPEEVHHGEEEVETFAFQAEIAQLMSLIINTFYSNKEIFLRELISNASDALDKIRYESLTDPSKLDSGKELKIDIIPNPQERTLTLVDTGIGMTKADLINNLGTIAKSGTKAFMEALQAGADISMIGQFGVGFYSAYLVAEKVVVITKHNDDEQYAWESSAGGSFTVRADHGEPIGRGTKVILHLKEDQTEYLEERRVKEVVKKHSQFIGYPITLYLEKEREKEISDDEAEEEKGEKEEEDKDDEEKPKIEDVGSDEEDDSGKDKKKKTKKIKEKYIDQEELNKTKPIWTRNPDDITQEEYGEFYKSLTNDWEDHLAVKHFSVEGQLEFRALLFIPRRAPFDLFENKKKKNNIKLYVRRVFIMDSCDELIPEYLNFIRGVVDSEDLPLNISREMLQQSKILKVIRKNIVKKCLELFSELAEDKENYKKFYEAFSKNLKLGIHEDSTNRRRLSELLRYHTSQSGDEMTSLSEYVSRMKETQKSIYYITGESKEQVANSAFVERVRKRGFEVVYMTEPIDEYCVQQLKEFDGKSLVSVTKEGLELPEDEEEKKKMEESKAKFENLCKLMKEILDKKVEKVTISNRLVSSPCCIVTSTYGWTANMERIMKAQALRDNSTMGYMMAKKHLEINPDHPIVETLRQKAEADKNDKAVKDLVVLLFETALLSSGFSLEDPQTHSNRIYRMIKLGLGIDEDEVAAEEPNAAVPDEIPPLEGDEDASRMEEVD

- Activity [1]: Active
- Activity [2]: Active
- Activity [3]: Active
- Activity [4]: Active
- Activity [5]: Active
- Activity [6]: Active
- Activity [7]: Active
- inhibition [8]: 50%
- inhibition [9]: 50%
- Activity [10]: Active
- inhibition [11]: Active
- inhibition [12]: Active
- inhibition [13]: Active
- Activity [14]: Active
- Activity [15]: Active
- Activity [16]: Active
- Drug uptake [21]: Active
- Drug uptake [22]: Active
- Drug uptake [23]: Active
- Drug uptake [24]: Active
- Drug uptake [25]: Active
- Drug uptake [26]: Active
- inhibition [27]: Active
- inhibition [28]: 50%
- inhibition [29]: 50%
- inhibition [30]: 50%
- inhibition [31]: 50%
- inhibition [32]: 50%
Compound: CC(C)NCCCn1c(Sc2cc3c(cc2I)OCO3)nc2c(N)ncnc21 [PU-H71]
- Activity (NCI-H417 [17]): Dose-dependent effect
- inhibition (NCI-H417 [18]): Dose-dependent effect
- Activity (NCI-H417 [19]): Active
- inhibition (NCI-H417 [20]): Active
- Activity (NCI-H417 [33]): Active
